SIRT5 block = sirtuin-5 (human) deacylase inhibition; Purified SirT5, succinyl-peptide AMC, trypsin-coupled fluorescence; 330,000 compounds, 1.1% hits; Q9NXA8; AID 652115; inhibition, % at 15 µM; in the data active = inhibition above about 15%; inconclusive = no clear call, values can overlap the other calls
Target sequence (Q9NXA8 whole entry, looked up): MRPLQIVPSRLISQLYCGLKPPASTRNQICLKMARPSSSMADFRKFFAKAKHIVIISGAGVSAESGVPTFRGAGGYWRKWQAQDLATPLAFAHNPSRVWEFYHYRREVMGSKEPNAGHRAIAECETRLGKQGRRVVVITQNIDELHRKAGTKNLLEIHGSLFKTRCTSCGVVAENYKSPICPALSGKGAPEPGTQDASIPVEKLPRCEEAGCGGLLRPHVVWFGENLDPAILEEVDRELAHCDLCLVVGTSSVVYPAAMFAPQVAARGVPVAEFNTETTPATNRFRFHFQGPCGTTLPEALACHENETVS
DENV2 CPE rescue = inhibitors of DENV2 cytopathic effect; DENV2-infected cells, cytopathic effect rescue, plate reader; CPE inhibition, % at 9.99 µM; 350,000 compounds, 1.7% hits; AID 651640; in the data active = CPE inhibition above about 20%, passing the limit was not always enough; inconclusive = no clear call, values can overlap the other calls; tested in BHK-21 cells;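 note: 0% = median of neutral control wells and 100% = median of positive control wells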
CAL PDZ FP-1 = CAL PDZ (human) peptide binding inhibition | purified CAL PDZ, TMR-peptide fluorescence polarization, 1 h | inhibition, % at 24.9 µM | AID 602252 | Q9HD26 | 300,000 compounds, 0.92% hits;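 active = mean inhibition of at least 30% with at least half of replicates also reaching 30%; inconclusive = no clear call, values can overlap the other calls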;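 note: 0% = DMSO neutral control and 100% = excess unlabeled competitor peptide PRC23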
S100A4 inh HTS = blocks human S100A4 binding to myosin IIA peptide. P26447. S100A4/TAMRA-MyoIIA peptide fluorescence polarization. inhibition, % at 10.7 µM. 360,000 compounds, 0.14% hits;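 active = mean inhibition of at least 70% across replicates, with every replicate also reaching that level; inconclusive = mean inhibition reaches 70% but some replicates fall short; inactive = mean inhibition below 70%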
Target sequence (P26447 whole entry, looked up): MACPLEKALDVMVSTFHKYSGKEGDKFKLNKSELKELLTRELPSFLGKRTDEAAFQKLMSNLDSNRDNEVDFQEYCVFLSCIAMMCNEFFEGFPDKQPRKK
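System – human S100A4 monomer protein, biochemical binding assay · Buffer or medium – Calcium-containing HEPES buffer, pH 7.2 · Timing – 5 min between mix addition and reading · Also added – TAMRA-labelled myosin IIA heavy-chain peptide probe, 5 nM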
CAL PDZ FP-2 = human CAL PDZ-peptide interaction inhibition; 330,000 compounds, 0.02% hits; AID 504414; Q9HD26; inhibition, % at 20 µM; purified CAL PDZ, TMR-peptide fluorescence polarization, 1 h;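 active = highest replicate inhibition of at least 40%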;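 note: plate controls were DMSO neutral control wells for no effect and unlabeled competitor peptide control wells for full effect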
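System: tagged CAL PDZ domain. Schedule: 1 h room-temperature incubation prior to read. Signal: fluorescence polarization (mP). Measure: percent inhibition from loss of millipolarization.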
ERAP1 HTS inh = inhibitors of human ERAP1 aminopeptidase. AID 652197. inhibition, % at 10.7 µM. recombinant ERAP1, Leu-AMC fluorescence, 60 min. 340,000 compounds, 0.15% hits;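 active = mean replicate inhibition of at least 30%, or all replicates individually reaching that 30% level; inactive = mean below 30% and not every replicate reaching it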;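 note: 0% = neutral control wells and 100% = L-leucinethiol positive control wells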
* hit, by the source's call; ? = inconclusive; / = no result given; ! = not active in a repeat. Hits are enriched below; roughly 2.9% of the tested compounds scored in any of these assays.

SMILES | SIRT5 block | DENV2 CPE rescue | CAL PDZ FP-1 | S100A4 inh HTS | CAL PDZ FP-2 | ERAP1 HTS inh
Cc1cccc(NC(=O)CN2CCN(C(=O)c3cc(C4CC4)nn3-c3ccccc3)CC2)c1C | 3 | 62* | / | -6 | / | -1
CCN(C(=O)N(CC)c1ccccc1)c1ccccc1 | / | 20* | 0 | 1 | -2 | -5
O=C(CCN1CCCCC1)N[C@@H]1CC[C@H](CCNS(=O)(=O)c2ccc(Cl)cc2)O[C@@H]1CO | 1 | 7 | / | -3 | / | 1
CO[C@H](CN(C)C(=O)c1ccccc1F)[C@H](C)CN([C@H](C)CO)S(=O)(=O)c1ccc(Cl)cc1 | -3 | 3 | / | -4 | / | 0
C[C@H](CO)N1C[C@H](C)[C@H](CN(C)Cc2ccncc2)Oc2ccc(NC(=O)Cn3cnnn3)cc2CC1=O | 1 | 23* | / | -3 | / | -4
O=C(C[C@@H]1CC[C@@H](NC(=O)c2ccncc2)[C@H](CO)O1)NCC1CC1 | 5 | ? | / | 2 | / | -2
CN1CCN(C(=O)C[C@H]2CC[C@@H]3[C@H](COC[C@H](O)CN3Cc3cccc(Cl)c3)O2)CC1 | 1 | 3 | / | 1 | / | -2
N#C[C@@H]1[C@@H](c2ccc(C#CC3CC3)cc2)[C@@H](CO)N1S(=O)(=O)Cc1ccccc1 | -1 | -5 | / | 10 | / | -1
C[C@@H]1CN([C@H](C)CO)C(=O)c2cc(NS(=O)(=O)c3ccccc3)ccc2O[C@@H](C)CCCCO[C@H]1CN(C)Cc1ccncc1 | 4 | 6 | / | -81 | / | -5
COc1ccccc1S(=O)(=O)N(C)C[C@@H]1Oc2cc(C#CCC3CCCC3)ccc2S(=O)(=O)N([C@H](C)CO)C[C@@H]1C | 0 | -2 | / | -8 | / | 2
C[C@@H]1CN([C@H](C)CO)C(=O)Cc2cc(NS(=O)(=O)c3ccc(Cl)cc3)ccc2O[C@@H]1CN(C)C(=O)Nc1ccccc1 | -2 | 27* | / | -34 | / | 1
CO[C@H]1CN(C)C(=O)c2cc(NC(=O)NC3CCCCC3)ccc2OC[C@H](C)N(CCc2ccccc2)C[C@@H]1C | 25* | 3 | / | -5 | / | -1
CC(O)(Cc1cccnc1)c1cccs1 (centres undefined) | -4 | 77* | 1 | -1 | 0 | -1
O=C1NC(=S)/C(=C\c2ccc(-c3ccccc3Cl)o2)S1 | / | / | -2 | / | 1 | /
O=Cc1cc(N=Nc2ccc(S(=O)(=O)O)cc2)ccc1O | 7 | -2 | -5 | 14 | 0 | 10
CN1[C@@H]2c3ccc(-c4ccncc4)c(=O)n3C[C@@H]2[C@@H](CO)[C@@H]1C(=O)NCCc1ccccc1 | -4 | 20 | / | -3 | / | 0
Cc1ccccc1S(=O)(=O)N1CCCCN2[C@H](CO)[C@@H](c3ccc(-c4ccccc4)cc3)[C@@H]2C1 | 19* | -6 | / | -1 | / | 0
CCN(Cc1ccccc1)c1ccc(/C=N/N=C(N)N)cc1 | -4 | 1 | -3 | 2 | 2 | -103
Cc1noc(C)c1NC(=O)Nc1ccc2c(c1)CC(=O)N([C@@H](C)CO)C[C@@H](C)[C@H](CN(C)S(=O)(=O)c1ccc(F)cc1)O2 | -4 | -1 | / | 8 | / | -1
COc1ccc(C(=O)NC2CCCCCCC2)cc1OC | -2 | 3 | / | 1 | 6 | -1
COCCNC(=O)c1ccc(CS(=O)(=O)c2c(Cl)cccc2Cl)o1 | / | 58* | / | -4 | 0 | -3
C[C@H]1CN([C@@H](C)CO)S(=O)(=O)c2ccc(C#CC(C)(C)O)cc2O[C@@H]1CN(C)C | -3 | ? | / | 39 | / | 1
CC(C)c1cccc(C(C)C)c1NC(=O)CCl | 16* | 16 | 0 | 2 | 0 | 2
CCOc1cccc(N)c1 | / | / | 0 | / | 0 | /
COc1cc2[nH]c(=O)n(CCCCCC(=O)N3CCN(c4ccccn4)CC3)c(=O)c2cc1OC | 24* | / | -5 | 0 | -2 | -3
SMILES | SIRT5 block | DENV2 CPE rescue | CAL PDZ FP-1 | S100A4 inh HTS | CAL PDZ FP-2 | ERAP1 HTS inh
NC1=NC[C@H](c2ccccc2)N1CC1CCCCC1 | / | 2 | 0 | 13 | 0 | /
Cc1c(CCC(=O)NCCCCCC(=O)O)c(=O)oc2cc3occ(-c4ccccc4)c3cc12 | 5 | 6 | -6 | -3 | -3 | 35*
CC1=NN(C(=O)c2ccc(Cn3cc([N+](=O)[O-])cn3)cc2)C(O)(C(F)(F)F)C1 (centres undefined) | 18* | / | 5 | 0 | -2 | 0
COc1ccc(S(=O)(=O)Nc2ccc3c(c2)CC(=O)N([C@H](C)CO)C[C@H](C)[C@@H](CN(C)Cc2ccc(C(F)(F)F)cc2)O3)cc1 | 26* | -9 | / | 4 | / | -1
C[C@@H]1CCCCO[C@H](CN(C)C(=O)C2CCCCC2)[C@@H](C)CN([C@@H](C)CO)C(=O)c2cc(NC(=O)Nc3ccc(F)cc3)ccc2O1 | 6 | 47* | / | -3 | / | 3
Cc1cc(C)cc(C(O)c2ncc(-c3ccc4ccccc4c3)[nH]2)c1 (centres undefined) | -1 | -4 | / | -5 | / | 2
CCOCCc1nnc(NC(=O)C2CC(=O)N(CCc3ccc(F)cc3)C2)s1 (centres undefined) | -1 | -3 | 59* | -17 | -1 | -7
CCOC(=O)c1ccc2c(c1)C(=O)N(C1CCCCC1)C2=O | 0 | 1 | -9 | -5 | -1 | 0
COc1ccc(-n2nc([N+](=O)[O-])c(=NCc3ccc4c(c3)OCO4)n2O)cc1 | / | 32* | 0 | 1 | -2 | -4
O=C1c2ccc([N+](=O)[O-])cc2C(=O)N1Cc1cccnc1 | 1 | 90* | 0 | 4 | 0 | 0
C[C@H](NC(=O)C[C@@H]1C[C@H]2c3cc(NC(=O)Nc4ccc(C(F)(F)F)cc4)ccc3O[C@H]2[C@H](CO)O1)c1ccccc1 | 3 | -2 | / | -8 | / | 0
COc1ccc(-c2ccc(NCCN3CCOCC3)nn2)cc1OC | 16* | -4 | -3 | 0 | 0 | 2
C[C@@H]1CN([C@H](C)CO)C(=O)c2cc(NC(=O)Cn3cnnn3)ccc2O[C@H]1CN(C)S(=O)(=O)c1ccccc1 | -5 | 7 | / | -1 | / | -2
O=C(NCc1ccccc1)[C@@H]1[C@@H](CO)[C@@H]2Cn3c(ccc(/C=C/c4ccccc4)c3=O)[C@H]1N2CC1CC1 | -77 | -10 | / | -10 | / | -91
O=C(C[C@@H]1CC[C@@H](NC(=O)CC2CC2)[C@@H](CO)O1)NCC(F)(F)F | 0 | 62* | / | 20 | / | -1
O=C(c1ccccc1)c1ccccc1C(=O)c1ccccc1 | -3 | 0 | -6 | -2 | / | 0
C[C@H]1CN([C@@H](C)CO)C(=O)c2cc(NC(=O)Cn3cnnn3)ccc2O[C@@H]1CN(C)C(=O)Nc1cccc2ccccc12 | 2 | -9 | / | -32 | / | -5

Bioassay records: PubChem, Broad Institute
